Measured values taken from ChEMBL document CHEMBL4811241, “Revisiting Pyrazolo[3,4-d]pyrimidine Nucleosides as Anti-Trypanosoma cruzi and Antileishmanial Agents” (J Med Chem, 2021).

Key:
[1] = Selectivity index, ratio of CC50 for Swiss mouse peritoneal macrophages to IC50 for antileishmanial activity against amastigote form of Leishmania infantum MHOM/MA(BE)/67 infected in Swiss mouse peritoneal macrophages; format: toxicity; settings: read-out: Ratio CC50/IC50
Summary of the method: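 Ratio of macrophage CC50 to L. infantum amastigote IC50, both taken from the same 5-day macrophage assay.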

[2] = Selectivity index, ratio of CC50 for human MRC-5 SV2 cells to IC50 for antitrypanosomal activity against nifurtimox-sensitive Trypanosoma cruzi Tulahuen CL2 infected in human MRC-5 SV2 cells; format: toxicity, cell-based; settings: read-out: Ratio CC50/IC50
Summary of the method: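 Ratio of MRC-5SV2 CC50 (3-day resazurin assay) to IC50 against T. cruzi amastigotes in MRC-5SV2 cells (7-day CPRG assay).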

Leishmania infantum = experiment: Antileishmanial activity against amastigote form of Leishmania infantum MHOM/MA(BE)/67 infected in Swiss mouse peritoneal macrophages assessed as reduction in parasite growth treated at 2 hrs post-infection and measured after 5 days by Giemsa staining based microscopic analysis; format: functional, organism-based; settings: MHOM/MA(BE)/67, Peritoneal macrophage
Summary of the method: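 Swiss mouse peritoneal macrophages, harvested after 2-day potato-starch stimulation, infected 48 h after plating; compounds added 2 h post-infection.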

[3] = Cytotoxicity against human MRC-5 SV2 cells assessed as reduction in cell growth measured after 3 days by resazurin dye based fluorometric analysis; settings: time 3 day
[4] = Cytotoxicity against Swiss mouse peritoneal macrophages assessed as cell detachment, lysis and granulation measured after 5 days by microscopic analysis; format: cell-based, Peritoneal macrophage; settings: time 5 day
Summary of the method: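 Scored within the Leishmania macrophage assay over 5 days: detachment, lysis and granulation judged semi-quantitatively by microscopy across at least 500 cells. CC50 derived from % reduction in normal cells versus untreated wells.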

Trypanosoma cruzi [5] = experiment: Antitrypanosomal activity against nifurtimox-sensitive Trypanosoma cruzi Tulahuen CL2 infected in human MRC-5 SV2 cells assessed as inhibition of parasite growth measured after 7 days by spectrophotometric analysis; format: functional, organism-based; settings: Tulahuen CL2, MRC-5 SV2, 168 h
Trypanosoma cruzi [6] = experiment: Antitrypanosomal activity against Trypanosoma cruzi Y bloodstream trypomastigotes assessed as inhibition of parasite growth incubated for 24 hrs by light microscopy; format: functional, organism-based
[7] = Cytotoxicity against Swiss Webster mouse 2D cardiomyocytes assessed as reduction in cell viability measured after 48 hrs by PrestoBlue assay; parameters: species or system Cardiac Muscle Cell; settings: read-out: LC50
Summary of the method: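 Mouse embryo heart cells as monolayer (2D) or 3D aggregates (25 × 10³ cells/well on 1% agarose). Uninfected cultures exposed 48 h to rising concentrations. Morphology checked by light microscopy; viability read by PrestoBlue; CC₅₀ determined.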

Trypanosoma cruzi [8] = experiment: Antitrypanosomal activity against intracellular amastigote form of Trypanosoma cruzi Y infected in Swiss Webster mouse cardiomyocytes assessed as inhibition of parasite growth incubated for 48 hrs by Giemsa staining based microscopic analysis; format: functional, organism-based; settings: Cardiac muscle cell
Summary of the method: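 Primary 2D mouse embryo cardiac cell cultures, infected for 24 h, then washed and exposed for 48 h at 37 °C to a serial dilution. Cells fixed and stained with Giemsa; infected cells and parasites per infected cell scored in 200 host cells. Activity expressed from the inhibition index; two independent experiments run in duplicate.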

[9] = tested on: Trypanosoma brucei rhodesiense; experiment: Antitrypanosomal activity against Trypanosoma brucei rhodesiense STIB900 measured after 6 hrs by alamar blue dye based fluorimetry analysis; format: functional, organism-based; settings: STIB900, 6 h

SMILES	selectivity ratio [1]	selectivity ratio [2]	IC50 (Leishmania infantum)	CC50 at 72 h [3]	CC50 at 120 h [4]	IC50 (Trypanosoma cruzi [5])	IC50 (Trypanosoma cruzi [6])	CC50 at 48 h [7]	IC50 (Trypanosoma cruzi [8])	EC50 [9]
Nc1ncnc2c1c(N)nn2[C@@H]1O[C@H](CO)[C@@H](O)[C@H]1O	1	3	6.82 µM	23 µM	8 µM	7.64 µM				
Nc1ncnc2c1c(-c1ccc(Cl)cc1Cl)nn2[C@@H]1O[C@H](CO)[C@@H](O)[C@H]1O	> 1	> 11	52.8 µM	> 64 µM	> 64 µM	6.06 µM				
Nc1ncnc2c1cnn2[C@@H]1O[C@H](CO)[C@@H](O)[C@H]1O	> 60	> 219	1.06 µM	> 64 µM	> 64 µM	0.29 µM	> 81 µM	> 500 µM	2460 nM	
Nc1ncnc2c1ccn2[C@@H]1O[C@H](CO)[C@@H](O)[C@H]1O [TUBERCIDIN]										36 nM
Nc1ncnc2c1c(Oc1ccccc1)nn2[C@@H]1O[C@H](CO)[C@@H](O)[C@H]1O	> 2		32 µM	> 64 µM	> 64 µM	> 64 µM				
Nc1ncnc2c1c(Br)nn2[C@@H]1O[C@H](CO)[C@@H](F)[C@H]1O	1		0.08 µM	0.23 µM	0.13 µM	1.06 µM				
Nc1ncnc2c1c(C#Cc1ccccc1)nn2[C@@H]1O[C@H](CO)[C@@H](O)[C@H]1O	> 1	> 2	49.4 µM	> 64 µM	> 64 µM	29.4 µM				
O=c1[nH]cnc2c1cnn2[C@@H]1O[C@H](CO)[C@@H](O)[C@H]1O	10	9	6.66 µM	> 64 µM	> 64 µM	7.18 µM				
Nc1ncnc2c1c(-c1ccncc1)nn2[C@@H]1O[C@H](CO)[C@@H](O)[C@H]1O	> 3	> 3	25.4 µM	> 64 µM	> 64 µM	21.5 µM				
Nc1ncnc2[nH]ncc12	> 355	5	0.18 µM	2.46 µM	> 64 µM	0.57 µM				
Cc1nn([C@@H]2O[C@H](CO)[C@@H](O)[C@H]2O)c2ncnc(N)c12	1	12	32.7 µM	57.5 µM	40 µM	4.68 µM				
Nc1ncnc2c1c(/C=C/c1ccccc1)nn2[C@@H]1O[C@H](CO)[C@@H](O)[C@H]1O	> 1	> 4	50.8 µM	> 64 µM	> 64 µM	16.5 µM				
NCc1nn([C@@H]2O[C@H](CO)[C@@H](O)[C@H]2O)c2ncnc(N)c12	4	5	2 µM	59.3 µM	8 µM	11.1 µM				
Nc1ncnc2c1c(-c1c[nH]nn1)nn2[C@@H]1O[C@H](CO)[C@@H](O)[C@H]1O	> 1	1	43.1 µM	0.6 µM	> 64 µM	0.43 µM				
Nc1ncnc2c1c(-c1ccc(Cl)cc1)nn2[C@H]1C[C@H](O)[C@@H](CO)O1	1	> 22	≥ 32.5 µM	> 64 µM	≥ 32 µM	2.49 µM				
Nc1ncnc2c1c(-c1ccccn1)nn2[C@@H]1O[C@H](CO)[C@@H](O)[C@H]1O	1	1	≥ 50.8 µM	36.4 µM	> 64 µM	30.1 µM				
Nc1ncnc2c1c(Br)nn2[C@@H]1O[C@H](CO)[C@@H](O)[C@H]1O	> 2	> 15	29.4 µM	> 64 µM	> 64 µM	4.37 µM				
Nc1ncnc2c1c(Cl)nn2[C@@H]1O[C@H](CO)[C@@H](O)[C@H]1O	> 1	> 22	> 64 µM	> 64 µM	> 64 µM	2.89 µM				

SMILES	selectivity ratio [1]	selectivity ratio [2]	IC50 (Leishmania infantum)	CC50 at 72 h [3]	CC50 at 120 h [4]	IC50 (Trypanosoma cruzi [5])	IC50 (Trypanosoma cruzi [6])	CC50 at 48 h [7]	IC50 (Trypanosoma cruzi [8])	EC50 [9]
Oc1ncnc2[nH]ncc12 [ALLOPURINOL]	> 18	> 7	3.51 µM	> 64 µM	> 64 µM	9.75 µM				
Nc1ncnc2c1ccn2[C@@H]1O[C@H](CO)C[C@H]1O										0.52 nM
C=Cc1nn([C@@H]2O[C@H](CO)[C@@H](O)[C@H]2O)c2ncnc(N)c12	3		12.7 µM	> 64 µM	32 µM	> 64 µM				
NC(=O)c1nn([C@@H]2O[C@H](CO)[C@@H](O)[C@H]2O)c2ncnc(N)c12	1	1	8.11 µM	0.25 µM	8 µM	0.25 µM				
N#Cc1nn([C@@H]2O[C@H](CO)[C@@H](O)[C@H]2O)c2ncnc(N)c12	> 8	36	8 µM	34.6 µM	> 64 µM	0.95 µM				
Nc1ncnc2c1c(C(=O)Nc1ccccc1)nn2[C@@H]1O[C@H](CO)[C@@H](O)[C@H]1O	1		32.5 µM	> 64 µM	32 µM	> 64 µM				
Nc1ncnc2c1c(I)nn2[C@@H]1O[C@H](CO)[C@@H](O)[C@H]1O	> 2	2	25.4 µM	25.4 µM	> 64 µM	12.6 µM				
Cc1ccc(-c2nn([C@@H]3O[C@H](CO)[C@@H](O)[C@H]3O)c3ncnc(N)c23)s1	> 1	> 9	≥ 32 µM	> 64 µM	> 64 µM	7.1 µM				
C=C(C)c1nn([C@@H]2O[C@H](CO)[C@@H](O)[C@H]2O)c2ncnc(N)c12	1	< 1	24.1 µM	0.35 µM	32 µM	29.5 µM				
C#Cc1nn([C@@H]2O[C@H](CO)[C@@H](O)[C@H]2O)c2ncnc(N)c12	1	20	10.4 µM	≥ 46.5 µM	≥ 8 µM	2.78 µM				
Nc1ncnc2c1c(-c1ccccc1)nn2[C@@H]1O[C@H](CO)[C@@H](O)[C@H]1O		> 5	> 64 µM	> 64 µM	> 64 µM	13.1 µM				
Nc1ncnc2c1c(C(F)F)nn2[C@@H]1O[C@H](CO)[C@@H](O)[C@H]1O	1	< 1	0.25 µM	2.42 µM	0.25 µM	8.3 µM				
Cc1ccc(-c2nn([C@@H]3O[C@H](CO)[C@@H](O)[C@H]3O)c3ncnc(N)c23)cc1		> 36	> 64 µM	> 64 µM	> 64 µM	1.77 µM				
Nc1ncnc2c1c(-c1ccc(C(F)(F)F)cc1)nn2[C@@H]1O[C@H](CO)[C@@H](O)[C@H]1O	> 1	> 10	57 µM	> 64 µM	> 64 µM	6.34 µM				
Nc1ncnc2c1c(-c1ccc(F)c(F)c1)nn2[C@@H]1O[C@H](CO)[C@@H](O)[C@H]1O		> 15	> 64 µM	> 64 µM	> 64 µM	4.24 µM				
CNc1nn([C@@H]2O[C@H](CO)[C@@H](O)[C@H]2O)c2ncnc(N)c12	> 1		50.8 µM	> 64 µM	> 64 µM	> 64 µM				
Nc1ncnc2c1c(-c1cc(F)c(Cl)c(F)c1)nn2[C@@H]1O[C@H](CO)[C@@H](O)[C@H]1O		> 17	> 64 µM	> 64 µM	> 64 µM	1.33 µM				
